According to ChEMBL document CHEMBL4304791, “DABMA: A Derivative of ABMA with Improved Broad-Spectrum Inhibitory Activity of Toxins and Viruses” (ACS Med Chem Lett, 2019):
The source made the active and inactive calls. The rule behind the calls is not given here.

What was measured:
A549 [1] = assay: Inhibition of diphtheria induced toxicity in human A549 cells assessed as protection factor at 0.15 nM incubated for 20 hrs followed by replacement of [14c]-Leucine containing medium and measured after 4 hrs by liquid scintillation analysis relative to untreated control; assay type: functional
Outline: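 A549 cells were incubated with Baf A1 (0.15 nM), DABMA (15 μM), both, or DMSO vehicle before DT was added, with the compounds kept present throughout. Toxin protection was read as protein synthesis and expressed as protection factor.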

A549 [2] = assay: Cytoprotection activity against diphtheria toxin-induced cytotoxicity against human A549 cells assessed as effect on protein synthesis incubated for 20 hrs followed by replacement of [14c]-Leucine containing medium and measured after 4 hrs by liquid scintillation analysis; assay type: functional, cell-based
Outline: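 A549 cells were incubated with compound and then challenged with increasing DT concentrations. DT cytotoxicity was read as protein synthesis inhibition. Data are mean of duplicate wells ± SD from one representative experiment (n = 3).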

A549 [3] = assay: Inhibition of diphtheria induced toxicity in human A549 cells assessed as protection fold at 30 uM incubated for 20 hrs followed by replacement of [14c]-Leucine containing medium and measured after 4 hrs by liquid scintillation analysis relative to ABMA; assay type: functional
Outline: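 Single-concentration screen: 30 μM compound on A549 cells with increasing DT concentrations, read as protein synthesis inhibition. Protection fold was calculated with ABMA as the positive control.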

Lyssavirus rabies = assay: Antiviral activity against RABV infected in BSR cells preincubated for 4 hrs followed by viral infection and further incubated with compounds for 24 hrs by immunostaining-based assay; assay type: functional, organism-based
Outline: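 BSR cells were pretreated 4 h with compound, then infected with RABV (MOI = 14) for 1 h. Cells were washed and kept with compound for 24 h, then fixed and immunostained for the RABV ribonucleocapsid (RNP). Nuclei and RNP images from 15 fields per well (>10,000 cells) were used to calculate percent inhibition.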

[4] = Cytotoxicity against human A549 cells assessed as reduction in cell viability incubated for 24 hrs by Alamar blue assay; assay type: cell-based
Outline: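 A549 cytotoxicity by Alamar Blue viability assay; duplicate wells, mean ± SD, one representative experiment (n = 3).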

A549 [5] = assay: Selectivity index, ratio of CC50 for cytotoxicity against human A549 cells to EC50 for cytoprotective activity in diphtheria-induced cytotoxicity in human A549 cells
A549 [6] = assay: Induction of lysosomal activation in human A549 cells at 30 uM incubated for 2 hrs by LysoTracker Red staining based confocal microscopic analysis; assay type: functional, cell-based
Outline: (§1)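 A549 cells were pretreated 2 h with compound (30 or 60 μM) or DMSO, then stained with LysoTracker Deep Red (50 nM, 30 min) plus Hoechst. Intensity was read from 3 × 3 fields per well (10,000 cells/well) by imaging reader; mean ± SEM, n = 4; confocal images.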

Vero = assay: Inhibition of TcdB-induced cytotoxicity against African green monkey Vero cells assessed as reduction in toxin-induced cell rounding at 30 uM in presence of TcdB after 4 hrs by inverted microscopic analysis; assay type: functional, cell-based; details: Chlorocebus sabaeus
Outline: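 Vero cells were given compound (30 μM) or DMSO, then increasing doses of TcdB for 4 h or TcsL for 16 h. Cell rounding was imaged by inverted microscope. Rounded cells were counted and normalised to total Hoechst-counterstained cells (>100 cells per treatment).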

L929 = assay: Cytoprotective activity in Pseudomonas aeruginosa exotoxin-induced toxicity in mouse L929 cells assessed as protection of protein synthesis after 18 hrs followed by replacement of [14c]-Leucine containing medium and measured after 4 hrs by liquid scintillation analysis by liquid scintillation analysis; assay type: functional, cell-based
Outline: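 L929 cells were intoxicated with increasing doses of Pseudomonas exotoxin A for 18 h with compound (30 μM) or DMSO present. Protein synthesis was measured; duplicate wells, mean ± SD, one representative experiment (n = 3).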

A549 [7] = assay: Induction of lysosomal activation in human A549 cells incubated for 2 hrs by LysoTracker Red staining based confocal microscopic analysis; assay type: functional, cell-based; outline: as §1
A549 [8] = assay: Induction of lysosomal activation in human A549 cells at 60 uM incubated for 2 hrs by LysoTracker Red staining based confocal microscopic analysis; assay type: functional, cell-based; outline: as §1
A549 [9] = assay: Increase in cholesterol accumulation in human A549 cells at 60 uM incubated for 18 hrs by choelesterol-avid filipin-3 staining based confocal microscopic analysis; assay type: functional, cell-based
Outline: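 A549 cells were treated 18 h with compound or DMSO, fixed, and stained with Filipin III for cholesterol. Confocal imaging; fluorescence quantified in >30 cells (mean ± SEM), unpaired t test versus DMSO.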

## CO/C1=C\C(C)=C\[C@@H](C)[C@@H](O)[C@@H](C)C/C(C)=C/C=C/[C@H](OC)[C@@H]([C@@H](C)[C@@H](O)[C@H](C)[C@@]2(O)C[C@@H](O)[C@H](C)[C@@H](C(C)C)O2)OC1=O [BAFILOMYCIN A1]
A549 [1]
  fold change (FC): 5.2
A549 [2]
  EC50: 0.0006 µM

## COc1ccc(Br)cc1CNC1CC(C)CCC1C(C)C (stereo not given)
A549 [3]
  fold change (FC): 2.2

## NC(=O)c1ncn([C@@H]2O[C@H](CO)[C@@H](O)[C@H]2O)n1
Lyssavirus rabies
  inhibition: Active

## COc1ccc(Br)cc1CN(C(=O)c1ccccc1)C12CC3CC(CC(C3)C1)C2
A549 [3]
  fold change (FC): 0.25

## COc1ccc(Br)cc1CNc1ccccc1
A549 [3]
  fold change (FC): 0.19

## CC12CC3CC(C)(C1)CC(N)(C3)C2 [MEMANTINE]
A549 [3]
  fold change (FC): 0

## Brc1ccc(CNC23CC4CC(CC(C4)C2)C3)cc1
A549 [3]
  fold change (FC): 2.3

## CCCCCCCCCNCc1cc(Br)ccc1OC
A549 [3]
  fold change (FC): 0.26

## COc1ccc(I)cc1CNC12CC3CC(C)(CC(C)(C3)C1)C2
A549 [2]
  EC50: 25.1 µM
[4]
  CC50 at 24 h: 90.8 µM
A549 [5]
  Ratio CC50/EC50: 3.6
A549 [3]
  fold change (FC): 35.1

## COc1cc(I)ccc1CNC12CC3CC(CC(C3)C1)C2
A549 [3]
  fold change (FC): 3.6

## CC(N)C12CC3CC(CC(C3)C1)C2.Cl (stereo not given) [RIMANTADINE HYDROCHLORIDE]
A549 [3]
  fold change (FC): 0.35

## COc1ccc(Br)cc1CNCc1ccccc1
A549 [3]
  fold change (FC): 0

## COc1ccc(Br)cc1CNC12CC3CC(CC(C3)C1)C2
A549 [2]
  EC50: 62.9 µM
[4]
  CC50 at 24 h: 277 µM
A549 [5]
  Ratio CC50/EC50: 4.4
A549 [6]
  Activity: Active
Vero
  inhibition: Active
L929
  Activity: Active
Lyssavirus rabies
  inhibition: Active

## COc1ccc(Br)cc1CN[C@H]1C[C@@H]2CC[C@@]1(C)C2(C)C
A549 [3]
  fold change (FC): 0.4

## Ic1ccc(CNC23CC4CC(CC(C4)C2)C3)cc1
A549 [3]
  fold change (FC): 6.6

## Cn1c(CNC2C3CC4CC(C3)CC2C4)cc2ccccc21 (stereo not given)
A549 [3]
  fold change (FC): 0.21

## COc1ccc(Br)cc1CNC1CCCCC1
A549 [3]
  fold change (FC): 0

## COc1ccc(Br)cc1/C=N/C12CC3CC(CC(C3)C1)C2
A549 [7]
  Activity: inactive
A549 [3]
  fold change (FC): 0.05

## COc1ccc(Br)cc1CNCCCc1ccccc1
A549 [3]
  fold change (FC): 0.52

## Cn1c(CNC23CC4CC(CC(C4)C2)C3)cc2ccccc21
A549 [3]
  fold change (FC): 0.21

## COc1ccc(Br)cc1CNC(C)(C)C
A549 [3]
  fold change (FC): 0

## COc1ccc(Br)cc1CNc1cccc2ccccc12
A549 [3]
  fold change (FC): 0.19

## COc1ccc(Br)cc1C(=O)NC12CC3CC(CC(C3)C1)C2
A549 [8]
  Activity: inactive
A549 [9]
  Activity: inactive
A549 [3]
  fold change (FC): 0

## COc1ccc(Br)cc1CN(C)C12CC3CC(CC(C3)C1)C2
A549 [3]
  fold change (FC): 0.52

## COc1ccc(Br)cc1CN(C(C)=O)C12CC3CC(CC(C3)C1)C2
A549 [7]
  Activity: inactive
A549 [3]
  fold change (FC): 0.3

## CC12CC3CC(C)(C1)CC(NCc1ccc(I)cc1)(C3)C2
A549 [2]
  EC50: 38.3 µM
[4]
  CC50 at 24 h: 137 µM
A549 [5]
  Ratio CC50/EC50: 3.6
A549 [3]
  fold change (FC): 12.5

## NC12CC3CC(CC(C3)C1)C2 [AMANTADINE]
A549 [3]
  fold change (FC): 0.3

## O=[N+]([O-])c1cccc(CNC23CC4CC(CC(C4)C2)C3)c1
A549 [3]
  fold change (FC): 5.7
